Test results as given in publication PMC2606940 (The Journal of General Physiology, 2009).
Residue numbers refer to the chain shown, from its start. Read-outs that look alike come from different tables or passages of the source.

How the values were obtained:
CLC-0 E166G mutant = biological target: T1, CLC-0 E166G mutant (Torpedo marmorata, UniProt P21564, C212S/E166G); type: cell-based; conditions: read-out: Apparent affinity (K1/2)
T1 sequence (P21564 1-805 E166G/C212S): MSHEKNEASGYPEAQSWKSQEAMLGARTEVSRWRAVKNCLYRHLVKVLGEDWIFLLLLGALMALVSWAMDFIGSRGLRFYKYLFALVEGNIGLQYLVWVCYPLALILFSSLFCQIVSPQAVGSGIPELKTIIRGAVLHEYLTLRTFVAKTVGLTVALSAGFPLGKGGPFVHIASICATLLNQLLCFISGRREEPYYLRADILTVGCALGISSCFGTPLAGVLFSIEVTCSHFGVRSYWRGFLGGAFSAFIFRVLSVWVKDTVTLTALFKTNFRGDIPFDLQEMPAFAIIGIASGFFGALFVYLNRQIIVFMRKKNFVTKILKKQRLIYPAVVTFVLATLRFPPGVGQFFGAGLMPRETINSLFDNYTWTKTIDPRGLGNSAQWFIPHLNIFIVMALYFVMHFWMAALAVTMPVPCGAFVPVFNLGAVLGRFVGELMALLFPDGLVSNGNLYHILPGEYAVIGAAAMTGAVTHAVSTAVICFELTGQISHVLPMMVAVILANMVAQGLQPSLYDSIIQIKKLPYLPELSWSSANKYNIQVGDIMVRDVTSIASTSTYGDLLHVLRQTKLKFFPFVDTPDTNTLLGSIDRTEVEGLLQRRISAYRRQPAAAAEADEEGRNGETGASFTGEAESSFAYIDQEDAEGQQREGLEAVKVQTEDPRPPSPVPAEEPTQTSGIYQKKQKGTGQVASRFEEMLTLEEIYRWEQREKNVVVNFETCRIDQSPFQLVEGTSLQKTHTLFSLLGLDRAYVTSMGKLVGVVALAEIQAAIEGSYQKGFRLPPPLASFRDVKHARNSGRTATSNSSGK
In short: (§1)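 CLC-0 mutants in the C212S background were transfected into HEK293 cells with lipofectamine and recorded 1–3 d later as excised inside-out patches. Both sides held 130 mM NaCl, 5 mM MgCl2, 10 mM HEPES and 1 mM EGTA, pH 7.4. CPA was perfused continuously onto the cytoplasmic face. Steady-state current over the last 10 ms was normalized to bracketing blocker-free controls and fitted to a Langmuir function for K1/2. Values are mean ± SEM of ~4–6 patches.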

CLC-0 E166I mutant = biological target: T2, CLC-0 E166I mutant (Torpedo marmorata, UniProt P21564, C212S/E166I); type: cell-based; conditions: read-out: Apparent affinity (K1/2)
T2 sequence (P21564 1-805 E166I/C212S): T1 sequence (P21564 1-805 E166G/C212S) with G166I
In short: as §1

Row | Compound | IC50 (CLC-0 E166G mutant; −40 mV) | IC50 (CLC-0 E166G mutant; −60 mV) | IC50 (CLC-0 E166G mutant; −80 mV) | IC50 (CLC-0 E166G mutant; −100 mV) | IC50 (CLC-0 E166G mutant; −120 mV) | IC50 (CLC-0 E166G mutant; −140 mV) | IC50 (CLC-0 E166G mutant; −160 mV) | IC50 (CLC-0 E166I mutant; −40 mV) | IC50 (CLC-0 E166I mutant; −60 mV) | IC50 (CLC-0 E166I mutant; −80 mV) | IC50 (CLC-0 E166I mutant; −100 mV) | IC50 (CLC-0 E166I mutant; −120 mV) | IC50 (CLC-0 E166I mutant; −140 mV) | IC50 (CLC-0 E166I mutant; −160 mV)
1 | CCCCCCCC(=O)O [octanoate] | 225 ± 13 µM | 127 ± 8 µM | 85 ± 6 µM | 75 ± 6 µM | 82 ± 8 µM | 115 ± 14 µM | 175 ± 19 µM | 218 ± 49 µM | 136 ± 26 µM | 79 ± 13 µM | 45 ± 7 µM | 26 ± 3 µM | 15 ± 2 µM | 9 ± 1 µM
2 | O=C(O)COc1ccc(Cl)cc1 [CPA, p-chlorophenoxy acetate] | 300 ± 20 µM | 180 ± 10 µM | 140 ± 10 µM | 150 ± 10 µM | 180 ± 20 µM | 240 ± 30 µM | 320 ± 30 µM | 1250 ± 230 µM | 683 ± 85 µM | 384 ± 41 µM | 220 ± 24 µM | 117 ± 11 µM | 68 ± 8 µM | 39 ± 4 µM
